# Assay outcomes (PubChem)
# VLA-4 inh: inhibition in a human VLA-4 binding assay; P13612; VLA-4 expressing cells, ligand binding flow cytometry; inhibition, % (about 7 µM as worked out from the volumes in the protocol); 330,000 compounds, 0.2% hits; AID 2557; in the data active means inhibition above about 50%
# Platelet DG rel: platelet dense granule release activity. human platelet-rich plasma, SFLLRN dense granule ATP release, luminescence. inhibition, %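 (compounds screened at 7.5 µM in platelet-rich plasma)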. 300,000 compounds, 0.22% hits. AID 1663;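 active means mean replicate score, as percent of positive control, at or above 50; inconclusive means mean below 50 but at least one replicate at or above 50; inactive means mean and every replicate below 50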
# SENP1 inh: inhibitors of human SENP1 SUMO protease catalytic domain | Q9P0U3 | recombinant SENP1 catalytic domain, CyPet-SUMO1-YPet FRET cleavage | inhibition, % at 10 µM | 360,000 compounds, 0.21% hits | AID 624204;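 active means inhibition at least 30% at 10 µM, raw YFP signal under a set limit, fluorescence ratio 0.5 to 1.5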
#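 system = hSENP1 catalytic domain, recombinant | reagent = SFCypet-SUMO1-SFYpet substrate at 25 nM | doses = one dose per compound, 10 µM, 0.5% DMSO | incubation = enzyme reaction for 50 min at room temperature, dark | measured by = FRET, CFP and YFP emission | controls = no-enzyme low, enzyme-DMSO high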
# Myeloid diff MLP: compounds promoting myeloid differentiation | calls only at 10 µM | AID 624256 | 360,000 compounds, 1% hits | ER-HoxA9 myeloid progenitors, lysozyme-GFP differentiation, flow cytometry;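 active means normalized GFP-positive differentiation at or above the plate's own cutoff, the solvent-only control mean plus 3 SD; inconclusive means no clear call, values can overlap the other calls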;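 further: cells exposed to compound for four days before flow analysis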
# Myeloid diff CP1: compounds promoting myeloid differentiation; shares compounds with Myeloid diff MLP; ER-HoxA9 myeloid progenitors, GFP/Mac1 double-positive flow; calls only; 2,300 compounds, 2% hits;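 active means share of green or green-and-red cells above 9 and 9% in run 1 or 4 and 3% in run 2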
# GFP autofluor: counter-screen for myeloid differentiation promoters: compound fluorescence. shares compounds with Myeloid diff MLP. ER-HoxA9 myeloid progenitors, no estrogen, GFP autofluorescence flow cytometry; vehicle wells 0%, positive control 100%. fluorescence response, % (no concentration beside the values). 2,300 compounds, 7.4% hits. AID 651707;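 active means over 5% cells positive for green fluorescent reporter, or over 2% positive for both it and APC stain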
# A number is an active result; - = inactive; ? = inconclusive; . = no result shown; + = active, no number. Compounds with a hit are over-represented: about 1.5% of the library has one in this group of screens.
SMILES,VLA-4 inh,Platelet DG rel,SENP1 inh,Myeloid diff MLP,Myeloid diff CP1,GFP autofluor
CC(=O)c1ccccc1OC(=O)c1ccco1,-,-,-,+,-,-
COc1ccc(CCNC(=O)CNC(=O)c2ccccc2Br)cc1OC,-,-,-,-,.,.
C[C@H](O)C#Cc1cnc2c(c1)C(=O)N([C@H](C)CO)C[C@@H](C)[C@H](CN(C)C(=O)Nc1ccc(C(F)(F)F)cc1)O2,.,.,-,-,-,-
Cc1ccc2c(c1)N(CC(=O)NCCc1ccccc1)C(=O)c1cccnc1O2,-,-,-,-,.,.
CCCc1[nH]n(-c2ccc(F)cc2)c(=O)c1C=Nc1cccc(F)c1,-,-,-,-,-,-
O=C(COc1ccc(-n2cnnn2)cc1)Nc1ccc(F)cc1,-,.,-,-,.,.
CCOC(=O)c1c(C)oc2ccc(NS(=O)(=O)c3cccs3)cc12,-,-,-,.,-,-
C=CCN1C=C/C(=C\C=C(C#N)C#N)c2ccccc21,-,-,-,+,-,-
Cc1cc(C(=O)N2CCC2(C)C(=O)Nc2cccc3c2CCCC3)nn1C (stereo not given),.,.,-,-,.,.
Cc1ccc(NC(=O)CSCC(=O)NCc2cccc(C(F)(F)F)c2)cc1,-,-,-,+,-,-
COc1cc(/C=C/C(=O)OCC(=O)Nc2cc(C)c(C)cc2[N+](=O)[O-])ccc1O,-,-,-,-,.,.
Cc1cccc(CNc2ncnc3ccc(-c4cccnc4)cc23)c1,-,.,-,+,-,-
O=C(Nc1nncs1)C1CC(=O)N(C2CCCC2)C1 (stereo not given),-,-,-,-,.,.
CCOc1cc(C(=O)N2CCCN(C)CC2)cc(OCC)c1OCC,-,-,-,.,.,.
O=C(CSc1nc(-c2ccccc2Cl)ns1)Nc1ccc2c(c1)OCO2,-,-,-,+,-,-
CCOC(=O)c1sc2nc(CC(=O)OC)nc(NCC(=O)OC)c2c1C,-,-,-,-,.,.
Cc1nc2sc(-c3ccccc3)cc2c(=O)n1-n1cccc1,-,-,-,-,.,.
Cc1ccc([C@@H]2CC=C(C(=O)O)[C@H](c3ccc(Br)cc3)N2S(=O)(=O)c2ccc(C)cc2)cc1,-,.,-,-,.,.
CCOC(=O)C1CCN(C(=O)COC(=O)CSc2ccc(C(N)=O)cc2[N+](=O)[O-])CC1,-,-,-,-,.,.
COc1ccc(Br)cc1CNC(=O)CCNC(=O)Cn1ccc2ccccc2c1=O,-,-,-,-,.,.
COc1ccc(Cn2c(C3CC3)nc3ccc(NC(=O)c4cccnc4)cc3c2=O)cc1,-,-,-,+,-,14
Fc1ccc(C2=NN(c3ccccc3)C(c3ccco3)C2)cc1 (stereo not given),-,-,-,-,.,.
Cc1cccc(N2CCN(C(=O)c3ccc4c(c3)OCCO4)CC2)c1C,-,-,-,+,+,-
Cc1ccc(C)c(C(=O)COC(=O)CN2C(=O)C3C4C=CC(C4)C3C2=O)c1 (stereo not given),-,-,-,-,.,.
Cc1ccc(CNC(=O)C(=O)NCC2OCCN2C(=O)c2cccs2)cc1 (stereo not given),-,-,-,+,-,-
SMILES,VLA-4 inh,Platelet DG rel,SENP1 inh,Myeloid diff MLP,Myeloid diff CP1,GFP autofluor
COc1ccccc1NC(=S)N(Cc1ccco1)Cc1cc2cc(C)cc(C)c2[nH]c1=O,-,-,-,-,-,-
CC(=O)c1sc(NC(=O)CCS(=O)(=O)c2ccc(C)cc2)nc1C,-,-,-,-,-,-
COC(=O)NNC(=O)COc1ccc2ccccc2c1Br,-,-,-,-,-,-
Cc1cccc(CNC(=O)c2sc(=O)n(Cc3ccc(S(C)(=O)=O)cc3)c2C)c1,.,.,-,-,.,.
O=C(O)c1cc(O)c2c(c1)[C@H]([C@H]1c3cc(C(=O)O)cc(O)c3C(=O)c3c(O[C@@H]4O[C@H](CO)[C@@H](O)[C@H](O)[C@H]4O)cccc31)c1cccc(OC3O[C@H](CO)[C@@H](O)[C@H](O)[C@H]3O)c1C2=O (stereo not given in full),-,-,-,-,.,.
CCC(C)Sc1ccc(-c2nc3cc(C)ccn3c2NC2CCCCC2)cc1 (stereo not given),-,.,-,+,+,-
COc1ccc(NC(=O)CSc2nc(N)c(C#N)cc2C#N)cc1,-,-,-,-,.,.
Cc1ccc(NC2=NCCCCC2)cc1C,-,-,-,+,-,-
COc1ccc(-n2c(=O)c(CCC(=O)N3CCN(c4cccc(OC)c4)CC3)nc3ccccc32)cc1,.,.,-,-,.,.
CCCN(CC(=O)Nc1ccccc1OC)C(=O)CN1C(=O)NC2(CCCCC2)C1=O,-,.,-,+,-,-
COc1ccc(C(CNC(=O)c2cc3ccccc3cc2O)N2CCOCC2)cc1 (stereo not given),-,-,-,-,.,.
O=c1oc2ccccc2c(Cl)c1CN1CCCCC1,-,-,-,-,.,.
CCOC(=O)Cc1c(C)nc2cc(C)nn2c1C,-,-,-,-,.,.
CCCN1C(=S)c2ccccc2C1c1ccccc1 (stereo not given),-,-,-,-,.,.
Cc1ccc(C(=O)ON=C2CCN(S(=O)(=O)c3ccccc3)CC2)cc1,-,-,-,-,-,-
CCOc1ccccc1OC(=O)c1ccco1,-,-,-,-,-,-
Cc1ccc(F)cc1NC(=O)CSc1ncccn1,-,-,-,-,.,.
COc1cc2cc(c1Cl)N(C)C(=O)CC(OC(=O)C(C)N(C)C(C)=O)C1(C)OC1C(C)C1CC(O)(NC(=O)O1)C(OC)C=CC=C(C)C2 (stereo not given),.,.,-,.,.,.
C=CCn1c(SCC(=O)NC2CCCC2)nc2c([nH]c3ccccc32)c1=O,-,-,-,-,.,.
O=c1oc2ccc(Cl)cc2nc1/C=C(\O)c1ccco1,-,-,-,+,-,-
O=C(NCc1ccccc1)C1C(c2ccc3c(c2)OCO3)=Nc2ccccc2N1C(=O)c1ccco1 (stereo not given),.,.,-,-,-,-
COCCNC(=O)C(c1ccc(C)o1)N(CCOC)C(=O)Cn1nnc2ccccc21 (stereo not given),-,-,-,-,.,.
Clc1ccc(Oc2nc(Oc3ccc(Cl)cc3)nc(N3CCOCC3)n2)cc1,-,-,-,+,-,-
COCCn1ccc2c(OCC(=O)Nc3cc(OC)ccc3OC)cccc2c1=O,-,-,-,+,-,-
Cc1ccc(O)c(NC(=O)c2cc(-c3ccccc3)on2)c1,-,-,-,+,-,-
SMILES,VLA-4 inh,Platelet DG rel,SENP1 inh,Myeloid diff MLP,Myeloid diff CP1,GFP autofluor
C=CCc1cccc2cc(C(=O)NNC(=O)CC#N)c(=O)oc12,-,-,-,-,.,.
COc1cccc(NC(=O)c2cccc(N3C(=O)C4CCC(C)CC4C3=O)c2)c1 (stereo not given),-,-,-,-,.,.
Cn1cnnc1Sc1nc2ccccc2nc1NS(=O)(=O)c1ccccc1,-,-,-,-,-,-
Cc1sc2ncn(CC(=O)NCc3ccccn3)c(=O)c2c1S(=O)(=O)N1CCOCC1,-,-,-,-,-,-
O=C(Nc1cc(S(=O)(=O)N2CCOCC2)ccc1Cl)c1cc2ccccc2o1,-,.,-,-,.,.
Cc1ccccc1C(=O)N1CCC(C(=O)Nc2cccc(S(=O)(=O)N3CCCCC3)c2)CC1,-,.,-,-,.,.
